NR2E3 ag-1: human photoreceptor-specific nuclear receptor agonism; Q9Y5X4; CHO-S Gal4-NCOR/VP16-NR2E3 two-hybrid, luciferase; inhibition of corepressor binding, % at 3.98 µM; 360,000 tested, 0.35% active; AID 602229;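 active means inhibition above the mean of all tested compounds plus 3 SD, cut at about 70% in these data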;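 further: 0% = DMSO with NR2E3 transfected cells and 100% = cells lacking NR2E3 construct; higher means lower luciferase signal from less NR2E3 corepressor binding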
Target sequence (Q9Y5X4 whole entry, looked up, the tested form may be a part): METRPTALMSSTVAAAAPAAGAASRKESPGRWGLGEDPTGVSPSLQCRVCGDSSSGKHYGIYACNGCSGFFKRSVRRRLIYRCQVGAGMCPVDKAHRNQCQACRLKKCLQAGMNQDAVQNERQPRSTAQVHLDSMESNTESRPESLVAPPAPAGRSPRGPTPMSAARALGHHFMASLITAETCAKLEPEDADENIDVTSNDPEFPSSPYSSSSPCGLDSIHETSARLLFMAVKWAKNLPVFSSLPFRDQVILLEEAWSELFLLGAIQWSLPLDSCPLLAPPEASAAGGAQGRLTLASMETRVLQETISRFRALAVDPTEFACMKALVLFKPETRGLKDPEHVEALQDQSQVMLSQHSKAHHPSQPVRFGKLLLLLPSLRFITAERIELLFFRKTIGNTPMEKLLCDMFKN
NR1D1 modulator: Rev-erb alpha (human) modulation. P20393. Rev-erbα–FITC-DNA binding, fluorescence polarization, 90 min. activity, % at 10 µM. 370,000 tested, 0.79% active. AID 1259318;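 active means activity above about 14%, limit read from the data; passing the limit was not always enough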;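 further: 0% = DMSO wells with 35 nM protein and 100% = DMSO wells with 750 nM protein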
NR2E3 ag-2: agonists of human nuclear receptor NR2E3. GST-NR2E3/biotin-RetCOR TR-FRET, 1536-well. 320,000 tested, 0.12% active. inhibition of corepressor binding, % at 4.78 µM. Q9Y5X4;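 active means percent inhibition above the cutoff of mean plus 3 SD of all tested compounds, set per screening campaign, cut at about 20% in these data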;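 further: 0% = DMSO wells and 100% = biotin wells as full block of FRET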
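system = GST-tagged NR2E3 plus biotinylated RetCOR corepressor | input = 1.35 nM GST-NR2E3 | also added = 7 nM biotin-RetCOR | schedule = 5 h incubation at 4 °C | measured by = TR-FRET with europium anti-GST and streptavidin-D2, 340 nm excitation | read-out = percent loss of FRET ratio relative to control wells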
PG9 Ab binder: small molecules binding HIV-1 gp120 antibody PG9. TR-FRET gp120-PG9 antibody binding. inhibition, % at 6.7 µM. 360,000 tested, 0.43% active; in the data active means inhibition above about 8.5%
NR2E3 ag confirm: confirmation of human NR2E3 nuclear receptor agonists; cell-free NR2E3 corepressor release, TR-FRET, 5 h; 360 tested, 39% active; shares compounds with NR2E3 ag-2; activation (reported as inhibition), % at 3.98 µM; AID 2379; in the data active means activation above about 20%
PPARg-NCOR2 ctr: counter-screen for NR2E3 agonists: human PPARgamma-NCOR2 interaction agonists; shares compounds with NR2E3 ag-2; TR-FRET PPARg-NCOR2 coregulator interaction, biochemical; inhibition, % at 3.98 µM; 360 tested, 45% active; in the data active means inhibition above about 20%;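 further: 0% = DMSO vehicle and 100% = wells without protein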
Active calls of the source: *. Most compounds without a hit are left out; they make up all but 1.5% or so of the library.

CCOC(=O)c1ccc(N2CSC3=C(C#N)C(c4cccs4)CC(=O)N3C2)cc1 (stereo not given) was read as NR2E3 ag-1 -11, NR1D1 modulator -4, NR2E3 ag-2 27*, PG9 Ab binder 0, NR2E3 ag confirm -5 and PPARg-NCOR2 ctr 38*.
For CC(OC(=O)CCC(=O)c1ccc(Cl)s1)C(=O)NC1(C#N)CCCCC1 (stereo not given) the results were NR2E3 ag-1 -22, NR1D1 modulator 4, NR2E3 ag-2 24*, PG9 Ab binder 3, NR2E3 ag confirm -9 and PPARg-NCOR2 ctr -3.
`N#CC1=C(N)SC(N)=C(C#N)C1c1cccc(O)c1` gave NR2E3 ag-1 -12, NR1D1 modulator 1, NR2E3 ag-2 6 and PG9 Ab binder 22*.
Cc1ccc(N2CSC3=C(C#N)C(c4cccs4)CC(=O)N3C2)cc1 (stereo not given) was read as NR2E3 ag-1 -30, NR1D1 modulator 3, NR2E3 ag-2 24*, PG9 Ab binder 3, NR2E3 ag confirm -6 and PPARg-NCOR2 ctr 9.
Screening CCCCC1=CC2=C(c3ccco3)C(=O)C(C)(OC(=O)c3ccc(OC)cc3)C(=O)C2=CN1c1ccccc1 (stereo not given) returned NR2E3 ag-1 -46, NR2E3 ag-2 34*, NR2E3 ag confirm -6 and PPARg-NCOR2 ctr -3.
Screening Cc1cc(C(=O)O)ccc1-n1c(C)ccc1C returned NR2E3 ag-2 21*, NR2E3 ag confirm 23* and PPARg-NCOR2 ctr -4.
For C[C@H]1/C=C/CC(=O)N[C@@H](c2ccc3ccccc3c2)[C@@H](C)/C=C/CC(=O)N[C@H]1c1ccc2ccccc2c1 the results were NR1D1 modulator 7.
Screening CCOc1ccc(-n2nc3c(=S)[nH]nc(C)c3c2C)cc1 returned NR2E3 ag-1 1, NR1D1 modulator 4, NR2E3 ag-2 26*, PG9 Ab binder 42*, NR2E3 ag confirm 15 and PPARg-NCOR2 ctr 22*.
Cn1c(N)c(C(=O)CSc2nc(C3CC3)n(-c3ccccc3)n2)c(=O)[nH]c1=O was read as NR2E3 ag-1 1, NR1D1 modulator 3, NR2E3 ag-2 24*, PG9 Ab binder -2, NR2E3 ag confirm -16 and PPARg-NCOR2 ctr -3.
`CCC(CNc1cc(OC)cc2cccnc12)NC1CCCCC1` (stereo not given) gave NR2E3 ag-1 -10, NR1D1 modulator -23, NR2E3 ag-2 21*, PG9 Ab binder -5, NR2E3 ag confirm -4 and PPARg-NCOR2 ctr -6.
For CC1(C)O[C@@H]2CC3C4CCC5=CC(=O)C=C[C@]5(C)[C@@]4(F)[C@@H](O)C[C@]3(C)[C@]2(C(=O)CO)O1 (stereo not given in full) the results were NR1D1 modulator 0.
Cc1ccn2c(Nc3ccc4c(c3)OCO4)c(-c3ccccn3)nc2c1 was read as NR2E3 ag-1 43, NR1D1 modulator -5, NR2E3 ag-2 -8 and PG9 Ab binder -13.
Screening C[C@H]1CN(S(=O)C(C)(C)C)[C@H](CCO)/C1=C\c1ccccc1 (stereo not given in full) returned NR2E3 ag-1 7, NR1D1 modulator -1 and PG9 Ab binder 0.
C=C1c2cccc(O)c2C(O)=C2C(=O)[C@]3(O)C(O)=C(C(N)=O)C(=O)[C@@H](N(C)C)[C@@H]3[C@@H](O)[C@H]12 was read as NR2E3 ag-1 -22, NR1D1 modulator -41, NR2E3 ag-2 31*, PG9 Ab binder 1, NR2E3 ag confirm 1 and PPARg-NCOR2 ctr 1.
Screening CC(=O)c1cc(-c2ccc(-c3ccccc3)c(F)c2)c(=O)n2c1CCC2 returned NR1D1 modulator -2.
For Cc1ccc2oc(=O)c3cnn(CC(=O)NCCc4ccsc4)c3c2c1 the results were NR2E3 ag-1 -28, NR1D1 modulator 10, NR2E3 ag-2 -2 and PG9 Ab binder 22*.
`Cc1nc(SCC(=O)NCc2ccco2)c2c3c(sc2n1)CCCC3` gave NR2E3 ag-1 -57, NR1D1 modulator 6, NR2E3 ag-2 0 and PG9 Ab binder -1.
For O=S(=O)(c1cccc(S(=O)(=O)N2CCCC2)c1)N1CCCCC1 the results were NR2E3 ag-1 -16, NR1D1 modulator -4, NR2E3 ag-2 5 and PG9 Ab binder -1.
For O=C(NCC1CCN(C(=O)C(=O)c2cc3ccccc3o2)CC1)c1ccc2c(c1)OCO2 the results were NR1D1 modulator 5 and PG9 Ab binder -2.
Screening COc1nnc(-c2ccc(C)cc2)c2ccccc12 returned NR2E3 ag-1 9, NR1D1 modulator 11 and PG9 Ab binder 1.
COc1ccc(Cn2c(-c3ccc(OC)cc3)nc3c(c(=O)c4ccccc4n3C)c2=O)cc1 was read as NR2E3 ag-2 41*, NR2E3 ag confirm 29* and PPARg-NCOR2 ctr 20*.
For O=[N+]([O-])c1cccc(-c2cc(C(F)(F)F)n3nc(-c4ccccc4)cc3n2)c1 the results were NR2E3 ag-1 -9, NR1D1 modulator 10, NR2E3 ag-2 4 and PG9 Ab binder -2.
Screening CCSc1cnn(-c2ccccc2)c(=O)c1SCC returned NR2E3 ag-1 -17, NR1D1 modulator -3, NR2E3 ag-2 21*, PG9 Ab binder 1, NR2E3 ag confirm 4 and PPARg-NCOR2 ctr 0.
For C[C@H]1CCC[C@]2(O[C@H](CCO)C[C@H](O)[C@H]2O)O1 the results were NR2E3 ag-1 -1, NR1D1 modulator -1, NR2E3 ag-2 0 and PG9 Ab binder 0.
For CC1=CC2(C(Cc3ccccc3)N(CC3CC3)C(=NC(=O)c3ccccc3)N2C(=O)OCc2ccccc2)n2c(=O)n(-c3ccccc3)c(=O)n2C1 (stereo not given) the results were NR1D1 modulator -2.
`CC(C)(C)c1cc(=O)n(-c2ccccc2)[nH]1` gave NR2E3 ag-1 7, NR1D1 modulator -4, NR2E3 ag-2 29*, PG9 Ab binder 0, NR2E3 ag confirm -4 and PPARg-NCOR2 ctr 1.
`COc1cccc(OC)c1NC(=O)OC1CCC12CCC(c1ccccc1)CC2` (stereo not given) gave NR1D1 modulator -11.
COc1ccc(CNC(=O)c2sc(=O)n(Cc3cc(Cl)ccc3OC)c2C)cc1 was read as NR2E3 ag-1 39, NR1D1 modulator 5 and PG9 Ab binder -4.
`Nc1ccc2nc(-c3ccc(-c4nc5ccc(N)cc5[nH]4)cc3)[nH]c2c1` gave NR1D1 modulator 13, NR2E3 ag-2 24*, PG9 Ab binder 1, NR2E3 ag confirm 10 and PPARg-NCOR2 ctr 4.
`C=CCN1[C@@H](C)COc2cc(F)ccc2S1(=O)=O` gave NR1D1 modulator 2.
For CC(=O)C1=C(c2ccccc2)OC(N)=C(C#N)C1c1ccccc1C (stereo not given) the results were NR2E3 ag-1 1, NR1D1 modulator 5, NR2E3 ag-2 0 and PG9 Ab binder -1.
Screening O=C(OC12CCCN(C1)/C(=C/c1cccnc1)C2)C1CCCCC1 (stereo not given) returned NR1D1 modulator 2.
N#Cc1c(NC(=O)c2ccccc2Cl)n(Cc2ccccc2)c2nc3ccccc3nc12 was read as NR2E3 ag-1 87*, NR1D1 modulator 1, NR2E3 ag-2 3 and PG9 Ab binder -2.

Screens: PubChem, several laboratories
